This passage reports Drug metabolism results from ChEMBL document CHEMBL3526048, “In vitro metabolism of rivoglitazone, a novel peroxisome proliferator-activated receptor γ agonist, in rat, monkey, and human liver microsomes and freshly isolated hepatocytes” (Drug Metab Dispos, 2011).

SMILES strings stand for the structures.

Format in all cases: ADME
The target of data set [1] is T1, UDP-glucuronosyltransferase 1A10 (Homo sapiens, UniProt Q9HAW8).
T1 sequence (Q9HAW8 whole entry): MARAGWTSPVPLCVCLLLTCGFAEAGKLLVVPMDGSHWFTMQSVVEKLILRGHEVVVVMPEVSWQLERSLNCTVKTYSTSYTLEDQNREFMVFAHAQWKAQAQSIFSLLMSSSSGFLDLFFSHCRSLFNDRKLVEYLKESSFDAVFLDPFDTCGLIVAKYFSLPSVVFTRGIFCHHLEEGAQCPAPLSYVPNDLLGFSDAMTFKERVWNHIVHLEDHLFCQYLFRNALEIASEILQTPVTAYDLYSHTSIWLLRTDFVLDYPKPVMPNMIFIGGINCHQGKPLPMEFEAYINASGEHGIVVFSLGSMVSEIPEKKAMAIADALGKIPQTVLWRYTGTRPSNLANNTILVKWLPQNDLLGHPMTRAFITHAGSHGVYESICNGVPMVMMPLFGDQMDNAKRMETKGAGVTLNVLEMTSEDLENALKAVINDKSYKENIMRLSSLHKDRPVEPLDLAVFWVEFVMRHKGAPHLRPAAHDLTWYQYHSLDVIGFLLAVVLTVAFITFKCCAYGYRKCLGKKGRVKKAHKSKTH
In words: Activity of human UGT1A10 expressed in microsomes isolated from baculovirus infected insect cell assessed as enzyme-mediated 2-mercapto-3-(4-((6-methoxy-1-methyl-1H-benzo[d]imidazol-2-yl)methoxy)phenyl)propanoic acid formation at 20 uM after 4 hrs by radio-HPLC/LC-MS/MS analysis in presence of UDPGA. An outline of the steps:
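Alamethicin (50 μg/mg protein, 15 min on ice) pretreated expressed human UGT microsomes (1 mg/ml protein) from baculovirus-infected insect cells. Incubation with [¹⁴C]rivoglitazone (20 μM) in 100 mM Tris-HCl (pH 7.5) with 10 mM MgCl₂, started by 5 mM UDPGA, 4 h at 37°C with shaking. UGT insect-cell control supersomes were run alongside. Acetonitrile stop, concentrated supernatant analysed by radio-HPLC, LC-MS and LC-MS/MS.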

In data set [2] the target is T2, Cytochrome P450 2C19 (Homo sapiens, UniProt P33261). In words: Activity of human CYP2C19 expressed in microsomes isolated from baculovirus infected insect cell assessed as enzyme-mediated 2-((4-((2,4-dioxothiazolidin-5-yl)methyl)phenoxy)methyl)-1-methyl-1H-benzo[d]imidazol-6-yl hydrogen sulfate formation at 20 uM after 2 hrs by radio-HPLC/LC-MS/MS analysis. The gist of the method:
(§1)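 Baculovirus/insect-cell microsomes expressing single human CYPs, 1 mg/ml protein, with 50 mM potassium phosphate (pH 7.4) or 100 mM Tris-HCl (pH 7.5). NADPH-generating system: 2 mM NADP⁺, 20 mM glucose 6-phosphate, 2 units/ml G6PDH, 10 mM MgCl₂. [¹⁴C]rivoglitazone at 20 μM, 2 h at 37°C with shaking. Control used insect-cell control supersomes. Stopped with acetonitrile; supernatant concentrated under nitrogen; metabolites analysed by radio-HPLC, LC-MS and LC-MS/MS.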

The test system of data set [3] is Liver microsome. The experiment in a line: Drug metabolism in human liver microsomes assessed as formation of 2-mercapto-3-(4-((6-methoxy-1-methyl-1H-benzo[d]imidazol-2-yl)methoxy)phenyl)propanoic acid at 20 uM after 2 to 4 hrs by radio-HPLC/LC-MS/MS analysis in presence of UDPGA, UDPGA/SAM and NADPH-generating system. In general terms: Liver microsomes are vesicles of endoplasmic reticulum, rich in cytochrome P450 enzymes.

The target in data set [4] is Cytochrome P450 3A5 (Homo sapiens, UniProt P20815). The experiment in a line: Activity of human CYP3A5 expressed in microsomes isolated from baculovirus infected insect cell assessed as enzyme-mediated 3-(4-((6-methoxy-1-methyl-1H-benzo[d]imidazol-2-yl)methoxy)phenyl)-2-(methylsulfinyl)propanamide formation at 20 uM after 2 hrs by radio-HPLC/LC-MS/MS analysis in presence of NADPH-generating system/SAM. An outline of the steps:
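cDNA-expressed human CYP3A5 in baculovirus-insect-cell microsomes (1 mg/ml protein) was incubated with [¹⁴C]rivoglitazone (20 μM) in 50 mM potassium phosphate (pH 7.4) or 100 mM Tris-HCl (pH 7.5). NADPH-generating system: 2 mM NADP⁺, 20 mM glucose 6-phosphate, 2 units/ml G6PDH, 10 mM MgCl₂. Incubation ran 2 h at 37°C with shaking; insect-cell control supersomes served as control. Acetonitrile stop, supernatant concentrated, then radio-HPLC, LC-MS and LC-MS/MS.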

The test system of data set [5] is Liver microsome. In words: Drug metabolism in human liver microsomes assessed as formation of 3-(4-((6-methoxy-1-methyl-1H-benzo[d]imidazol-2-yl)methoxy)phenyl)-2-(methylsulfonyl)propanamide at 20 uM after 2 hrs by radio-HPLC/LC-MS/MS analysis in presence of NADPH-generating system/SAM.
In data set [6] the target is T2, Cytochrome P450 2C19. In words: Activity of human CYP2C19 expressed in microsomes isolated from baculovirus infected insect cell assessed as enzyme-mediated 2-mercapto-3-(4-((6-methoxy-1-methyl-1H-benzo[d]imidazol-2-yl)methoxy)phenyl)propanoic acid formation at 20 uM after 2 hrs by radio-HPLC/LC-MS/MS analysis in presence of NADPH-generating system. An outline of the steps:
as §1

The target of data set [7] is T3, UDP-glucuronosyltransferase 1A3 (Homo sapiens, UniProt P35503).
T3 sequence (P35503 whole entry): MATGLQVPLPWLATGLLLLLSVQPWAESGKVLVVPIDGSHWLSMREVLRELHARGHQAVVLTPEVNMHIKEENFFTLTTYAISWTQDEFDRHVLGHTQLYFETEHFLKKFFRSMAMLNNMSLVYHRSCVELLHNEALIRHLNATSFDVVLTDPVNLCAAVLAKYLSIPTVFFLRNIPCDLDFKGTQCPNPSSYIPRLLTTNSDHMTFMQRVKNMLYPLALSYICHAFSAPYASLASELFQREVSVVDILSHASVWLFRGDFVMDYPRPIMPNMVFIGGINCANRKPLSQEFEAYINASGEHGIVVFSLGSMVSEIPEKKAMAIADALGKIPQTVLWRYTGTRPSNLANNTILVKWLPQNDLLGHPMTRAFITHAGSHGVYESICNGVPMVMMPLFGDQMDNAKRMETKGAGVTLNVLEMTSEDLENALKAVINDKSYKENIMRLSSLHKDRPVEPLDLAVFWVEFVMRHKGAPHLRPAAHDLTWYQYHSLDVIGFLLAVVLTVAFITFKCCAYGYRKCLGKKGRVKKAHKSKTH
In words: Activity of human UGT1A3 expressed in microsomes isolated from baculovirus infected insect cell assessed as enzyme-mediated 3-(4-((6-methoxy-1-methyl-1H-benzo[d]imidazol-2-yl)methoxy)phenyl)-2-(methylsulfinyl)propanamide formation at 20 uM after 4 hrs by radio-HPLC/LC-MS/MS analysis in presence of NADPH-generating system/SAM.

T2 sequence (P33261 whole entry): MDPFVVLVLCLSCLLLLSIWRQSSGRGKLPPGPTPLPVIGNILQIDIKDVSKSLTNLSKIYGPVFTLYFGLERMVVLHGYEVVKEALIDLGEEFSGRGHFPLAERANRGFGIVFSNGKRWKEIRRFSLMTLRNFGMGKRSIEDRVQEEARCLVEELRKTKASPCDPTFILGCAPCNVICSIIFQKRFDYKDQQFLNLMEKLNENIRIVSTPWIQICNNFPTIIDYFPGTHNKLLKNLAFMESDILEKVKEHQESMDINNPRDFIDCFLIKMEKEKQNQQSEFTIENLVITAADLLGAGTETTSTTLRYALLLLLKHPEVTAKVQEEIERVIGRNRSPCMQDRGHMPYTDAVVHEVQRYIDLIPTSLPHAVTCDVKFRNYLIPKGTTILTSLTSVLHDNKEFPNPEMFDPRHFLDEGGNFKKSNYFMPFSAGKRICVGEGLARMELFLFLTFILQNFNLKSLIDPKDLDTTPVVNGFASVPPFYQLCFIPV
Cytochrome P450 3A5, sequence (P20815 whole entry): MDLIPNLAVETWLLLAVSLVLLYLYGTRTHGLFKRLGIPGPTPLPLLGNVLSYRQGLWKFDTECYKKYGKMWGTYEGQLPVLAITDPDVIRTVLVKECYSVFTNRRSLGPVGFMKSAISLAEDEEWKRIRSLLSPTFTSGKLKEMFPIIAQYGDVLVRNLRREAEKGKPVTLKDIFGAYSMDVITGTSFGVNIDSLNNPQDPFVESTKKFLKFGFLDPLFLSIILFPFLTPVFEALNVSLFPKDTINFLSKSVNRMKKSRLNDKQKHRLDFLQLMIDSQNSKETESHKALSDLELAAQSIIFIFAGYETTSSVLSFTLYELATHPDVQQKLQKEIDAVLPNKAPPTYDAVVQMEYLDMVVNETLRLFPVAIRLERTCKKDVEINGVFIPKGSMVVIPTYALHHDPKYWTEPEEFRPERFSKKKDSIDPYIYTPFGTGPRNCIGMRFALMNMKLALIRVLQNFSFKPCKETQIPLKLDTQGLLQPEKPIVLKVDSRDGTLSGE

As for `COc1ccc2nc(COc3ccc(C[14CH]4SC(=O)NC4=O)cc3)n(C)c2c1.Cl` (racemic), the Drug metabolism result in data set [1] was “metabolite_not_detected”; in data set [2], “metabolite_not_detected”; in data set [3], “metabolite_detected”; in data set [4], “metabolite_not_detected”; in data set [5], “metabolite_detected”; in data set [6] it was “metabolite_detected”. Further, the Drug metabolism result in data set [7] is “metabolite_not_detected”.
